# Measured values from ChEMBL document CHEMBL1155721, “Isolation of dolastatin 10 from the marine cyanobacterium Symploca species VP642 and total stereochemistry and biological evaluation of its analogue symplostatin 1” (J Nat Prod, 2001).
# pEC50, pIC50: −log10 of the molar value. Active and inactive are the calls of the source. No cut-off for these calls is given here.
# Assays:
# A10 [1] = assay: Antitumor activity against rat A10 cells assessed as total loss of cellular microtubule at 150 nM after 18 hrs by indirect immunofluorescence; format: functional, cell-based
# LoVo = assay: Cytotoxicity against human LoVo cells; format: functional, cell-based
# Method in brief: (§1)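 In vitro cytotoxicity was read out by the sulforhodamine B (SRB) assay, and IC50 values were derived from it.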
# Mus musculus [2] = assay: Toxicity in iv dosed mouse on 1 day; format: organism-based; conditions: in vivo, 24 h
# Method in brief: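 Mice received a single intravenous injection on day 1 at 1.0 or 1.4 mg/kg, and lethality was recorded.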
# Mus musculus [3] = assay: Gastro intestinal toxicity in iv dosed mouse; format: organism-based; conditions: in vivo
# [4] = Antitumor activity against adriamycin-resistant early stage mouse M17/ADR cell implanted in mouse at 2.8 mg/kg, iv total dosing schedule on day 1 and day 4,7,8; format: functional
# Method in brief: (§2)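 Mice bearing early-stage subcutaneously implanted solid tumours; treatment given intravenously. Activity expressed as T/C and as log kill, (T − C)/(3.32·Td). T and C are the median days for treated and control tumours to reach 750-1000 mg. Td is the tumour volume doubling time.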
# MC-38 = assay: Antitumor activity against drug-insensitive mouse C38 cell implanted in mouse at 3 mg/kg, iv total dosing schedule on day 3; format: functional; method in brief: as §2
# A10 [5] = assay: Antitumor activity against rat A10 cells assessed as total loss of cellular microtubule at 2.5 nM after 18 hrs by indirect immunofluorescence; format: functional, cell-based
# KB = assay: Cytotoxicity against human KB cells; format: functional, cell-based; method in brief: as §1
# [6] = Antitumor activity against adriamycin-resistant early stage mouse M16/C/ADR cell implanted in mouse at 3.15 mg/kg, iv total dosing schedule on day 1 and day 3, 5 to 9; format: functional; method in brief: as §2
# Mus musculus [7] = assay: Liver toxicity in iv dosed mouse; format: organism-based; conditions: in vivo
# Mus musculus [8] = assay: Toxicity in iv dosed mouse assessed as local tissue damage; format: organism-based; conditions: in vivo
# [9] = Antitumor activity against drug-insensitive mouse 16/C cell implanted in mouse at 1.25 mg/kg, iv total dosing schedule on day 1 and day 4 to 6; format: functional; method in brief: as §2
# A10 [10] = assay: Antitumor activity against rat A10 cells assessed as loss of cellular microtubule after 18 hrs by indirect immunofluorescence; format: functional, cell-based; conditions: A10, 18 h
# Method in brief: (§3)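 Rat A-10 cells were plated on glass coverslips and left to attach and grow for at least 24 h. Drug was then added for 18 h. Cells were fixed and cellular microtubules were visualised by indirect immunofluorescence.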
# A10 [11] = assay: Antitumor activity against rat A10 cells assessed as total loss of cellular microtubule at 0.75 nM after 18 hrs by indirect immunofluorescence; format: functional, cell-based; method in brief: as §3
structure (smiles),measurement,setting,value
CC[C@]1(O)C[C@@H]2CN(CCc3c([nH]c4ccccc34)[C@@](C(=O)OC)(c3cc4c(cc3OC)N(C)[C@H]3[C@@](O)(C(=O)OC)[C@H](OC(C)=O)[C@]5(CC)C=CCN6CC[C@]43[C@@H]65)C2)C1,Activity,A10 [1],Active
CC[C@H](C)[C@@H]([C@@H](CC(=O)N1CCC[C@H]1[C@H](OC)[C@@H](C)C(=O)N[C@@H](Cc1ccccc1)c1nccs1)OC)N(C)C(=O)[C@@H](NC(=O)[C@H]([C@@H](C)CC)N(C)C)C(C)C [SYMPLOSTATIN 1],pIC50,"LoVo; Homo sapiens, LoVo",9.47
same,LD20,Mus musculus [2],1 mg/kg
same,LD60,Mus musculus [2],1.4 mg/kg
same,Activity,Mus musculus [3],Toxic
same,T/C,[4],32%
same,T/C,MC-38,0%
same,Activity,A10 [5],Active
same,pIC50,"KB; Homo sapiens, KB",9.82
same,T/C,[6],36%
same,Activity,Mus musculus [7],Toxic
same,Activity,Mus musculus [8],Toxic
same,T/C,[9],0%
same,pEC50,A10 [10],9.22
CC[C@H](C)[C@@H]([C@@H](CC(=O)N1CCC[C@H]1[C@H](OC)[C@@H](C)C(=O)N[C@@H](Cc1ccccc1)c1nccs1)OC)N(C)C(=O)[C@@H](NC(=O)[C@H](C(C)C)N(C)C)C(C)C (stereo in doubt; 1),Activity,A10 [11],Active
CC[C@H](C)[C@@H]([C@@H](CC(=O)N1CCC[C@H]1[C@H](OC)[C@@H](C)C(=O)N[C@@H](Cc1ccccc1)c1nccs1)OC)N(C)C(=O)[C@@H](NC(=O)[C@H](C(C)C)N(C)C)C(C)C (stereo in doubt) [DOLASTATIN-10],pIC50,LoVo; lovo,10.18
same,pIC50,KB; kb,10.39
CC[C@H](C)[C@@H]([C@@H](CC(=O)N1CCC[C@H]1[C@H](OC)[C@@H](C)C(=O)N[C@@H](Cc1ccccc1)c1nccs1)OC)N(C)C(=O)[C@@H](NC(=O)[C@H](C(C)C)N(C)C)C(C)C (stereo in doubt; 1) [DOLASTATIN-10],pIC50,"LoVo; Homo sapiens, LoVo",10.12
same,pIC50,"KB; Homo sapiens, KB",10.28
same,pEC50,A10 [10],9.60
